According to ChEMBL document CHEMBL4680121, “Development of (4-methoxyphenyl)-1H-tetrazol-5-amine regioisomers as a new class of selective antitubercular agents” (Eur J Med Chem, 2020):
Converted amounts (≈) assume the structure as drawn.

Key:
[1] = system: Mycobacterium tuberculosis; experiment: Antitubercular activity against Mycobacterium tuberculosis H37Rv ATCC 25618 assessed as inhibition of microbial growth by classical test tube method; type: functional
How it was run: (§1)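 Classical test-tube serial dilution in Youmans' modified Proskauer–Beck liquid medium with 10% bovine serum. Inoculum came from 14-day-old cultures. Compounds were given as DMSO solutions (stock 10 mg/ml), diluted geometrically in medium to 3.1–100 µg/ml, and incubated at 37 °C. MIC is the minimum concentration inhibiting growth relative to a no-compound control.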

Escherichia coli = experiment: Antibacterial activity against Escherichia coli ATCC 25922 assessed as bacterial growth inhibition measured after 18 hrs by two-fold serial microdilution method; type: functional
How it was run: (§2)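 Two-fold serial broth microdilution in MH II medium following modified CLSI procedures. Compounds were dissolved in DMSO and diluted in medium to at most 1% solvent, tested from 0.03125 to 512 μg/ml. Final inoculum 10^6 CFU/ml. MIC was taken as the lowest concentration with no visible growth after 18 h at 35 °C.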

[2] = system: Staphylococcus epidermidis; experiment: Antibacterial activity against Staphylococcus epidermidis ATCC 12228 assessed as bacterial growth inhibition measured after 18 hrs by two-fold serial microdilution method; type: functional; how it was run: as §2
Pseudomonas aeruginosa [3] = experiment: Antibacterial activity against Pseudomonas aeruginosa NCTC 6749 assessed as bacterial growth inhibition measured after 18 hrs by two-fold serial microdilution method; type: functional; how it was run: as §2
Klebsiella pneumoniae = experiment: Antibacterial activity against Klebsiella pneumoniae ATCC 10031 assessed as bacterial growth inhibition measured after 18 hrs by two-fold serial microdilution method; type: functional; how it was run: as §2
Proteus vulgaris = experiment: Antibacterial activity against Proteus vulgaris NCTC 4635 assessed as bacterial growth inhibition measured after 18 hrs by two-fold serial microdilution method; type: functional; how it was run: as §2
[4] = system: Mycobacterium tuberculosis; experiment: Antitubercular activity against Mycobacterium tuberculosis Spec.192 assessed as inhibition of microbial growth by classical test tube method; type: functional; how it was run: as §1
Staphylococcus aureus [5] = experiment: Antibacterial activity against Staphylococcus aureus ATCC 6538 assessed as bacterial growth inhibition measured after 18 hrs by two-fold serial microdilution method; type: functional; how it was run: as §2
Staphylococcus aureus [6] = experiment: Antibacterial activity against Staphylococcus aureus NCTC 4163 assessed as bacterial growth inhibition measured after 18 hrs by two-fold serial microdilution method; type: functional; how it was run: as §2
[7] = system: Staphylococcus epidermidis; experiment: Antibacterial activity against Staphylococcus epidermidis ATCC 1457 assessed as bacterial growth inhibition measured after 18 hrs by two-fold serial microdilution method; type: functional; how it was run: as §2
[8] = system: Staphylococcus epidermidis; experiment: Antibacterial activity against Staphylococcus epidermidis ATCC 35984/RP62A assessed as bacterial growth inhibition measured after 18 hrs by two-fold serial microdilution method; type: functional; how it was run: as §2
Pseudomonas aeruginosa [9] = experiment: Antibacterial activity against Pseudomonas aeruginosa PAO1 assessed as bacterial growth inhibition measured after 18 hrs by two-fold serial microdilution method; type: functional; how it was run: as §2
[10] = system: Mycobacterium tuberculosis; experiment: Antitubercular activity against Mycobacterium tuberculosis H37Rv ATCC 25618 assessed as inhibition of microbial growth incubated for 1 week by MABA method; type: functional; settings: H37Rv ATCC 25618, 168 h, time 1 weeks
How it was run: (§3)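 Microplate Alamar Blue assay in Middlebrook 7H9 broth with 10% OADC. Inoculum from fresh LJ culture was adjusted to McFarland 1 and diluted 1:20. DMSO stocks were two-fold serially diluted to final 0.125–512 µg/ml, with growth and sterile controls. Plates ran 1 week at 37 °C, then Alamar blue was added for 24 h. MIC is the lowest concentration preventing the blue-to-pink change.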

Mycobacterium kansasii = experiment: Antibacterial activity against Mycobacterium kansasii assessed as inhibition of microbial growth incubated for 1 week by MABA method; type: functional; settings: 168 h, time 1 weeks
How it was run: (§4)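 Microplate Alamar Blue assay using two-fold serial microdilution in Middlebrook 7H9 broth with 10% OADC, compounds 0.125–512 µg/ml from DMSO stocks. Inoculum came from fresh LJ culture, was adjusted to McFarland 1 and diluted 1:20. Plates were incubated 1 week at 37 °C, Alamar blue was added and plates were re-incubated 24 h. MIC was the lowest concentration preventing the blue-to-pink change. Each plate carried growth and sterile controls.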

HaCaT [11] = experiment: Cytotoxicity against human HaCaT cells assessed as reduction in cell viability at 100 uM measured after 72 hrs by MTT assay; type: cell-based
How it was run: (§5)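 MTT viability assay on cells grown in DMEM with 10% heat-inactivated FBS, penicillin/streptomycin and 20 mM HEPES at 37 °C/5% CO2. Cells were seeded at 1×10^4 per well and allowed to adhere for 24 h, then the medium was refreshed. Compounds were added at 20–140 μM for 72 h at 37 °C, followed by MTT (0.5 mg/mL in serum-free medium) for 4 h. Untreated cells served as control. IC50 is the concentration giving 50% growth inhibition versus control.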

[12] = system: Mycobacterium tuberculosis; experiment: Antitubercular activity against Mycobacterium tuberculosis Spec.192 assessed as inhibition of microbial growth incubated for 1 week by MABA method; type: functional; settings: Mycobacterium tuberculosis, 192, 168 h; time 1 weeks; how it was run: as §3
[13] = system: Mycobacterium scrofulaceum; experiment: Antibacterial activity against Mycobacterium scrofulaceum assessed as inhibition of microbial growth incubated for 1 week by MABA method; type: functional; settings: 168 h, time 1 weeks; how it was run: as §4
V79 [14] = experiment: Cytotoxicity against Chinese Hamster V79 cells assessed as reduction in cell viability measured after 72 hrs by MTT assay; type: cell-based; settings: Cricetulus griseus, V79, 72 h; how it was run: as §5
HaCaT [15] = experiment: Cytotoxicity against human HaCaT cells assessed as reduction in cell viability measured after 72 hrs by MTT assay; type: cell-based; how it was run: as §5
V79 [16] = experiment: Cytotoxicity against Chinese Hamster V79 cells assessed as reduction in cell viability at 100 uM measured after 72 hrs by MTT assay; type: cell-based, Cricetulus griseus; settings: v79, 72 h; how it was run: as §5
Mycobacterium avium = experiment: Antimycobacterial activity against Mycobacterium avium assessed as inhibition of microbial growth incubated for 1 week by MABA method; type: functional; settings: 168 h, time 1 weeks; how it was run: as §3
Mycobacterium xenopi = experiment: Antibacterial activity against Mycobacterium xenopi assessed as inhibition of microbial growth incubated for 1 week by MABA method; type: functional; settings: 168 h, time 1 weeks; how it was run: as §4
[17] = system: Mycolicibacterium fortuitum; experiment: Antibacterial activity against Mycobacterium fortuitum assessed as inhibition of microbial growth incubated for 1 week by MABA method; type: functional; settings: 168 h, time 1 weeks; how it was run: as §4
[18] = system: Mycobacterium intracellulare; experiment: Antimycobacterial activity against Mycobacterium intracellulare assessed as inhibition of microbial growth incubated for 1 week by MABA method; type: functional; settings: 168 h, time 1 weeks; how it was run: as §4

SMILES | MIC (Escherichia coli) [µg/mL] | MIC [2] [µg/mL] | MIC (Pseudomonas aeruginosa [3]) [µg/mL] | MIC (Klebsiella pneumoniae) [µg/mL] | MIC (Proteus vulgaris) [µg/mL] | MIC (Staphylococcus aureus [5]) [µg/mL] | MIC (Staphylococcus aureus [6]) [µg/mL] | MIC [7] [µg/mL] | MIC [8] [µg/mL] | MIC (Pseudomonas aeruginosa [9]) [µg/mL] | MIC [10] [µg/mL] | MIC (Mycobacterium kansasii) [µg/mL] | Activity (HaCaT [11]) | MIC [12] [µg/mL] | MIC [13] [µg/mL] | IC50 (V79 [14]) [µM] | IC50 (HaCaT [15]) [µM] | Activity (V79 [16]) | MIC (Mycobacterium avium) [µg/mL] | MIC (Mycobacterium xenopi) [µg/mL] | other results
COc1ccc(NC(S)=Nc2ccc(F)cc2)cc1 | > 256 | > 256 | > 256 | > 256 | > 256 | > 256 | > 256 | > 256 | > 256 | > 256 |  |  |  |  |  |  |  |  |  |  | MIC [1]: 50 µg/mL; MIC [4]: 100 µg/mL
COc1ccc(Nc2nnnn2-c2ccccc2Br)cc1 | > 256 | > 256 | > 256 | > 256 | > 256 | > 256 | > 256 | > 256 | > 256 | > 256 | 16 | 256 | Non-Toxic | 16 | 128 | 119 | 105 | Non-Toxic | > 512 | > 512 | MIC [17]: > 512 µg/mL; MIC [18]: 256 µg/mL
COc1ccc(NC(=S)Nc2ccccc2Cl)cc1 | > 256 | > 256 | > 256 | > 256 | > 256 | > 256 | > 256 | > 256 | > 256 | > 256 |  |  |  |  |  |  |  |  |  |  | MIC [1]: 25 µg/mL; MIC [4]: 25 µg/mL
COc1ccc(Nc2nnnn2-c2cccc(Br)c2)cc1 | > 256 | > 256 | > 256 | > 256 | > 256 | > 256 | > 256 | > 256 | > 256 | > 256 | 16 | 512 | Non-Toxic | 16 | 32 | 124 | 107 | Non-Toxic | 64 | 512 | MIC [17]: 512 µg/mL; MIC [18]: > 256 µg/mL
COc1ccc(Nc2nnnn2-c2ccc(Br)cc2)cc1 | > 256 | > 256 | > 256 | > 256 | > 256 | > 256 | > 256 | > 256 | > 256 | > 256 | 16 | 512 | Non-Toxic | 16 | 256 | 125 | 103 | Non-Toxic | > 512 | 512 | MIC [17]: > 512 µg/mL; MIC [18]: 256 µg/mL
COc1ccc(Nc2nnnn2-c2ccc(F)cc2)cc1 | 256 (≈ 897 µM) | 64 (≈ 224 µM) | 256 (≈ 897 µM) | > 256 | 256 (≈ 897 µM) | 64 (≈ 224 µM) | 64 (≈ 224 µM) | 128 (≈ 449 µM) | 128 (≈ 449 µM) | 256 (≈ 897 µM) | 8 | 512 | Non-Toxic | 8 | 64 | 145 | 101 | Non-Toxic | > 512 | 256 | MIC [17]: > 512 µg/mL; MIC [18]: 512 µg/mL
COc1ccc(NC(=S)Nc2cccc(F)c2)cc1 | > 256 | > 256 | > 256 | > 256 | > 256 | > 256 | > 256 | > 256 | > 256 | > 256 |  |  |  |  |  |  |  |  |  |  | MIC [1]: 50 µg/mL; MIC [4]: 100 µg/mL
COc1ccc(Nc2nnnn2-c2ccccc2Cl)cc1 | 256 (≈ 848 µM) | 64 (≈ 212 µM) | 256 (≈ 848 µM) | 256 (≈ 848 µM) | 256 (≈ 848 µM) | 64 (≈ 212 µM) | 64 (≈ 212 µM) | 128 (≈ 424 µM) | 64 (≈ 212 µM) | 256 (≈ 848 µM) | 8 | 256 | Non-Toxic | 8 | 32 | 102 | 100 | Non-Toxic | 512 | 512 | MIC [17]: 128 µg/mL; MIC [18]: 128 µg/mL
COc1ccc(NC(=S)Nc2ccccc2F)cc1 | > 256 | > 256 | > 256 | > 256 | > 256 | > 256 | > 256 | > 256 | > 256 | > 256 |  |  |  |  |  |  |  |  |  |  | MIC [1]: 50 µg/mL; MIC [4]: 50 µg/mL
